Calls of active or inactive are those of the source. The rule behind the calls is not given here.
What was measured:
[1] = Permeability of compound assessed as retention time by PAMPA-BBB assay; type: ADME
How it was run: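 Qualitative PAMPA-BBB. The donor solution was 200 μg/mL (final) in 0.01 M PBS pH 7.4, made from a stock in 50% EtOH. The filter was coated with brain polar lipid plus cholesterol in n-dodecane, and the acceptor held PBS. Plates were incubated 4 h at 37 °C. Donor and acceptor solutions were analysed by UHPLC-UV (200–400 nm) in triplicate, and compounds were identified by retention time.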

N2a [2] = assay: Antialzheimer activity in mouse N2a-APP cells assessed as increase of […] expression at 0.03 to 0.08 uM measured after 48 hrs by RT-qPCR method; type: functional, cell-based; settings: dose 0.03-0.08 µM
How it was run: (§1)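 Mutant APP-overexpressing N2a cells were grown in DMEM with 10% FBS and L-glutamine at 37 °C in 5% CO2. They were seeded in six-well plates at 5 × 10^5/mL (24 h) or 5 × 10^5/2 mL (48 h) and treated at 0.03–0.08 μM. Controls were pioglitazone 14 μM and medium alone. SYBR green qPCR used 20 ng cDNA, GAPDH/18S references and triplicate reactions; 2^−ΔΔCt; mean ± SD, n = 3.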

N2a [3] = assay: Antialzheimer activity in mouse N2a-APP cells assessed as reduction of BACE-1 expression at 0.03 to 0.08 uM measured after 24 hrs by RT-qPCR method; type: functional, cell-based; settings: dose 0.03-0.08 µM; how it was run: as §1
N2a [4] = assay: Antialzheimer activity in mouse N2a-APP cells assessed as increase of […] expression at 0.03 to 0.08 uM measured after 24 hrs by RT-qPCR method; type: functional, cell-based; settings: dose 0.03-0.08 µM; how it was run: as §1
N2a [5] = assay: Antialzheimer activity in mouse N2a-APP cells assessed as reduction of BACE-1 expression at 0.03 to 0.08 uM measured after 48 hrs by RT-qPCR method; type: functional, cell-based; settings: dose 0.03-0.08 µM; how it was run: as §1
N2a [6] = assay: Cytotoxicity against mouse N2a-APP cells assessed as cell viability at 0.03 to 0.08 uM measured after 24 hrs by MTT assay; settings: dose 0.03-0.08 µM
N2a [7] = assay: Cytotoxicity against mouse N2a-APP cells assessed as cell viability at 0.03 to 0.08 uM measured after 24 hrs by MTT assay; type: functional, cell-based; settings: dose 0.03-0.08 µM
How it was run: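 N2a-APP cells were seeded at 1 × 10^4 cells/well and exposed for 24 h to 0.03–0.08 μM, with medium-alone controls. MTT (1 mg/mL) was added for 2 h at 37 °C and the formazan was dissolved in DMSO. Absorbance was read at 570 nm, corrected at 650 nm. Survival is given as % of untreated cells; mean ± SD, one-way ANOVA.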

N2a [8] = assay: Antialzheimer activity in mouse N2a-APP cells assessed as up-regulation of PGC-1alpha expression at 0.03 to 0.08 uM measured after 24 to 48 hrs by RT-qPCR method; type: functional, cell-based; settings: dose 0.03-0.08 µM, time 24-48 hrs; how it was run: as §1
N2a [9] = assay: Antialzheimer activity in mouse N2a-APP cells assessed as effect on […] expression at 0.03 to 0.08 uM measured after 24 to 48 hrs by RT-qPCR method; type: functional, cell-based; settings: dose 0.03-0.08 µM, time 24-48 hrs; how it was run: as §1

Row | Retention_time [1] | SMILES | Activity (N2a [2]) | Activity (N2a [3]) | Activity (N2a [4]) | Activity (N2a [5]) | Activity (N2a [6]) | Activity (N2a [7]) | Activity (N2a [8]) | Activity (N2a [9])
1 | 28.42 min | COc1cc(/C=C/C(=O)NCCc2ccc(O)cc2)ccc1O [N-TRANS-FERULOYL TYRAMINE] |  |  |  |  |  |  |  | 
2 | 28.07 min | O=C(NCCc1ccc(O)cc1)c1cc2cc(O)c(O)cc2c(-c2ccc(O)c(O)c2)c1C(=O)NCCc1ccc(O)cc1 |  |  |  |  |  |  |  | 
3 | 24.08 min | O=C(/C=C/c1ccc(O)c(O)c1)NCCc1ccc(O)cc1 | Active | Active | Active | Active | inactive | inactive | Active | 
4 | 27.32 min | O=C(/C=C/c1ccc(O)cc1)NCCc1ccc(O)cc1 [N-P-COUMAROYL TYRAMINE] |  |  |  |  | inactive | inactive |  | inactive

Reference: ChEMBL document CHEMBL5032515, “Dual Role of Phenyl Amides from Hempseed on BACE 1, PPARγ, and PGC-1α in N2a-APP Cells” (J Nat Prod, 2021)
